Results reported in ChEMBL document CHEMBL5696442, “Discovery of type II inhibitors of TGFβ-activated kinase 1 (TAK1) and mitogen-activated protein kinase kinase kinase kinase 2 (MAP4K2)” (J Med Chem, 2015).

Columns and labels:
[1] = AUC last in Swiss albino mouse at 1 mg/kg, iv measured upto 24 hrs by LC/MS/MS analysis; type: ADME, organism-based; details: in vivo
Outline: (§1)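 Male Swiss albino mice. […] Blood was taken into K2EDTA from three mice per time point, from 0 to 24 h. Plasma was precipitated with acetonitrile and analysed by LC/MS/MS (LLOQ 1.138 ng/mL).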

[2] = target: T1, Mitogen-activated protein kinase 14 (Homo sapiens, UniProt Q16539); assay: Inhibition of p38 alpha (unknown origin) by KiNativ Profiling analysis
[3] = Half life in Swiss albino mouse at 1 mg/kg, iv measured upto 24 hrs by LC/MS/MS analysis; type: ADME, organism-based; details: in vivo; outline: as §1
[4] = target: Cyclin-dependent kinase 10 (Homo sapiens) (UniProt Q15131); assay: Inhibition of CDK10 Lys2 labeling site in human A-375 cells at 5 uM by KiNativ Profiling analysis relative to control; type: cell-based
Outline: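 Intact A375 melanoma cells were treated with compound at 5 or 0.5 μM, then lysed. Lysate kinases were labeled with a lysine-reactive ATP or ADP-biotin probe (KiNativ). Inhibition is read as protection of each kinase labeling site from probe labeling.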

[5] = Inhibition of p70S6K ATP Loop labeling site harbouring DLKPENIMLNHQGHVK in human A-375 cells at 5 uM by KiNativ Profiling analysis relative to control; details: condition cancer
[6] = target: Epidermal growth factor receptor (Homo sapiens) (UniProt P00533); assay: Inhibition of EGFR ACT labeling site harbouring LLGAEEKEYHAEGGKVPIK in human A-375 cells at 0.5 uM by KiNativ Profiling analysis relative to control; type: cell-based
Outline: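 Live A375 melanoma cells were treated with compound at 0.5 or 5 μM, then lysed. Lysates were labeled with a lysine-reactive ATP or ADP-biotin probe. The read-out was protection of each kinase probe-labeling site from labeling, relative to control.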

[7] = target: Serine/threonine-protein kinase 10 (Homo sapiens) (UniProt O94804); assay: Inhibition of LOK Lys1 labeling site harbouring ETGALAAAKVIETK in human A-375 cells at 0.5 uM by KiNativ Profiling analysis relative to control; type: cell-based
[8] = target: Dual specificity mitogen-activated protein kinase kinase 1 (Homo sapiens) (UniProt Q02750); assay: Inhibition of MAP2K1 Lys1 labeling site in human A-375 cells at 0.5 uM by KiNativ Profiling analysis relative to control; type: cell-based
[9] = target: Serine/threonine-protein kinase Nek7 (Homo sapiens) (UniProt Q8TDX7); assay: Inhibition of NEK7 Lys1 labeling site in human A-375 cells at 0.5 uM by KiNativ Profiling analysis relative to control; type: cell-based
[10] = target: T2, Mitogen-activated protein kinase 13 (Homo sapiens) (UniProt O15264); assay: Inhibition of p38 delta Lys2 labeling site in human A-375 cells at 0.5 uM by KiNativ Profiling analysis relative to control; type: cell-based
T2 sequence (whole entry): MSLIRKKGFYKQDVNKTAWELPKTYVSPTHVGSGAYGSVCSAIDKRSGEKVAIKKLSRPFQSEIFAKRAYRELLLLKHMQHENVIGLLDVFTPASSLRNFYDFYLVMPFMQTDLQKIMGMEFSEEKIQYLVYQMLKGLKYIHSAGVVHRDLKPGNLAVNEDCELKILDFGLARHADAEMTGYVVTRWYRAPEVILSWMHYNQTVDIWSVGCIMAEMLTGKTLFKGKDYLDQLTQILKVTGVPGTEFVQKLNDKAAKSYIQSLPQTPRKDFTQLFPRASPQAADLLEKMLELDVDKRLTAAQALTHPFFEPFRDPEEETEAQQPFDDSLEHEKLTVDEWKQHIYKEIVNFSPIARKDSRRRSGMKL

[11] = target: Cyclin-dependent kinase 17 (Homo sapiens) (UniProt Q00537); assay: Inhibition of PCTAIRE2 Lys1 labeling site harbouring SKLTENLVALKEIR in human A-375 cells at 0.5 uM by KiNativ Profiling analysis relative to control; type: cell-based
[12] = target: Protein kinase C alpha type (Homo sapiens) (UniProt P17252); assay: Inhibition of PKCa Lys2 labeling site in human A-375 cells at 0.5 uM by KiNativ Profiling analysis relative to control; type: cell-based
[13] = target: Serine/threonine-protein kinase SIK3 (Homo sapiens) (UniProt Q9Y2K2); assay: Inhibition of QSK Lys2 labeling site in human A-375 cells at 0.5 uM by KiNativ Profiling analysis relative to control; type: cell-based
[14] = target: Mitogen-activated protein kinase kinase kinase kinase 4 (Homo sapiens, UniProt O95819); assay: Inhibition of ZC1/HGK Lys2 labeling site in human A-375 cells at 0.5 uM by KiNativ Profiling analysis relative to control; type: cell-based
[15] = target: T3, Serine/threonine-protein kinase Chk1 (Homo sapiens) (UniProt O14757); assay: Inhibition of CHK1 Lys2 labeling site harbouring DIKPENLLLDERDNLK in human A-375 cells at 0.05 uM by KiNativ Profiling analysis relative to control; type: cell-based
T3 sequence (whole entry): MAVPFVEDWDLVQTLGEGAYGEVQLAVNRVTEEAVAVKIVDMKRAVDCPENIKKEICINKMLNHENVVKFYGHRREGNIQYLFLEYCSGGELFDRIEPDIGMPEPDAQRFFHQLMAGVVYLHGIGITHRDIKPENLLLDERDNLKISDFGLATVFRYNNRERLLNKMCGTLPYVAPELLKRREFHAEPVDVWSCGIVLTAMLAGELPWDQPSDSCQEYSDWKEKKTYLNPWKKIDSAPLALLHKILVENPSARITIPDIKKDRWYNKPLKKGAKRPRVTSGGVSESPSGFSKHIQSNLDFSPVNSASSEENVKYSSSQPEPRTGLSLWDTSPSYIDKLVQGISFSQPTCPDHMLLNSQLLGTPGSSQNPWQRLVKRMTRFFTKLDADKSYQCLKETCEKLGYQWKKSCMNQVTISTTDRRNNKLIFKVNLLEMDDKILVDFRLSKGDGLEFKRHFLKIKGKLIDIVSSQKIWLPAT

[16] = target: Dual specificity mitogen-activated protein kinase kinase 1 (Homo sapiens) (UniProt Q02750); assay: Inhibition of MAP2K1 Lys2 labeling site harbouring IMHRDVKPSNILVNSR in human A-375 cells at 0.05 uM by KiNativ Profiling analysis relative to control; type: cell-based
[17] = target: Serine/threonine-protein kinase 38 (Homo sapiens) (UniProt Q15208); assay: Inhibition of NDR1 Lys2 labeling site in human A-375 cells at 0.05 uM by KiNativ Profiling analysis relative to control; type: cell-based
[18] = target: T1, Mitogen-activated protein kinase 14; assay: Inhibition of p38 alpha Lys2 labeling site in human A-375 cells at 0.05 uM by KiNativ Profiling analysis relative to control; type: cell-based

Sequence of Dual specificity mitogen-activated protein kinase kinase 1 (Homo sapiens) (Q02750 whole entry): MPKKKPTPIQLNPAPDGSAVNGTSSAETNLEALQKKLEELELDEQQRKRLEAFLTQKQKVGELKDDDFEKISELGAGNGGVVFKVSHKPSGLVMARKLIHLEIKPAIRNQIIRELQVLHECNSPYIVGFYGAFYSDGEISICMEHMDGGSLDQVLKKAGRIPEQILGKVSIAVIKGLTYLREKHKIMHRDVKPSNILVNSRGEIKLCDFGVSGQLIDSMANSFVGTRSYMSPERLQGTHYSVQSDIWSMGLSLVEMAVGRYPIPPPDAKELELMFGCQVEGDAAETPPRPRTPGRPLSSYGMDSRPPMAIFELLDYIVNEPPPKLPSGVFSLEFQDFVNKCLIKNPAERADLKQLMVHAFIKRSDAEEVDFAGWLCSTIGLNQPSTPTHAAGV
T1 sequence (Q16539 whole entry): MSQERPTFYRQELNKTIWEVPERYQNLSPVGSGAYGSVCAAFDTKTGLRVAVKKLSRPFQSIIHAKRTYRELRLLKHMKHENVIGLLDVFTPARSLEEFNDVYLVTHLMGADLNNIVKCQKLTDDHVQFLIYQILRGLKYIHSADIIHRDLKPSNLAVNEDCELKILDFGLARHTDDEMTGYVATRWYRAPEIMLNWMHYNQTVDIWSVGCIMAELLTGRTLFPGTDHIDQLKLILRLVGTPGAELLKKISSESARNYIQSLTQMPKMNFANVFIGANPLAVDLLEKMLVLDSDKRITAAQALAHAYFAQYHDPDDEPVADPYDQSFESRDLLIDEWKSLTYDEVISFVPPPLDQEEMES
Sequence of Epidermal growth factor receptor (Homo sapiens) (P00533 whole entry): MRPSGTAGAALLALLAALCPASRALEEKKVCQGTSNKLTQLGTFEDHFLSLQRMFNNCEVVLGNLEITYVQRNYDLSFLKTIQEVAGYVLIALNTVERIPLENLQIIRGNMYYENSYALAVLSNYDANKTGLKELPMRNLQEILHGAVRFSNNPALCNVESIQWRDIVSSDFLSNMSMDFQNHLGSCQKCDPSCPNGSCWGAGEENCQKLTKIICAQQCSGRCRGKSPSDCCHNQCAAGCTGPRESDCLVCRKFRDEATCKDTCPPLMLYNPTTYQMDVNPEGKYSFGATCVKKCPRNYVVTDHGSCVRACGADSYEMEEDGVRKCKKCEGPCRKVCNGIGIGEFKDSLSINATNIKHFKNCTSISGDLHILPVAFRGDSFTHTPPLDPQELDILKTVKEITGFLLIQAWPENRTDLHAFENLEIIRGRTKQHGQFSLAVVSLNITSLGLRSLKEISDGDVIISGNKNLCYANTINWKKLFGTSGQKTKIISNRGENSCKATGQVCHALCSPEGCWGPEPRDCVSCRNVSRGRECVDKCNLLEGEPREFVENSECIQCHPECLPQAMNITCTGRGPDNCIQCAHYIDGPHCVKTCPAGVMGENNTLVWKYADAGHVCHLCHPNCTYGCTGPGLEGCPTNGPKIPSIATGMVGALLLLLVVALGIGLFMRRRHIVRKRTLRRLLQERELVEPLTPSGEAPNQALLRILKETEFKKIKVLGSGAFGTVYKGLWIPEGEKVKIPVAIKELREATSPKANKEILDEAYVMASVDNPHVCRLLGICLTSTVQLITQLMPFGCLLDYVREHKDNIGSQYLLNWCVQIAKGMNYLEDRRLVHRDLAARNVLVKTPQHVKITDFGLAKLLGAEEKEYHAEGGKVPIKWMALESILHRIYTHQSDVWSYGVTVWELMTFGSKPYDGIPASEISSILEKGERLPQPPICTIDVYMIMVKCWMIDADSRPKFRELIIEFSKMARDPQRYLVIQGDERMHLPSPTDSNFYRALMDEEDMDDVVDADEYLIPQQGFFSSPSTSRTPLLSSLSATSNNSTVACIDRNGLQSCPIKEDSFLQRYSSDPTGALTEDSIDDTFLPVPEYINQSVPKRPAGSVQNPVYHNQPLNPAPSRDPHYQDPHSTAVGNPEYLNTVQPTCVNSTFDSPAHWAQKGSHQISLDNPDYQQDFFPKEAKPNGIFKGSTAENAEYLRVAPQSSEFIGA
Sequence of Serine/threonine-protein kinase Nek7 (Homo sapiens) (Q8TDX7 whole entry, looked up): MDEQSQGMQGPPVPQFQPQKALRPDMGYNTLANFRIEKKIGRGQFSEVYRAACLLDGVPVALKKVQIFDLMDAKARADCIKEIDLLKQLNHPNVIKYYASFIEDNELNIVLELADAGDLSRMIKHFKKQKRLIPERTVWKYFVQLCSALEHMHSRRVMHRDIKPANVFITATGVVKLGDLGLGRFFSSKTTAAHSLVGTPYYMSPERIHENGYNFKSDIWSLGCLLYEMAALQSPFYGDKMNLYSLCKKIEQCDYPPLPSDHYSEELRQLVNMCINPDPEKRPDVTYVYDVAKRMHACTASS
Sequence of Cyclin-dependent kinase 17 (Homo sapiens) (Q00537 whole entry, looked up): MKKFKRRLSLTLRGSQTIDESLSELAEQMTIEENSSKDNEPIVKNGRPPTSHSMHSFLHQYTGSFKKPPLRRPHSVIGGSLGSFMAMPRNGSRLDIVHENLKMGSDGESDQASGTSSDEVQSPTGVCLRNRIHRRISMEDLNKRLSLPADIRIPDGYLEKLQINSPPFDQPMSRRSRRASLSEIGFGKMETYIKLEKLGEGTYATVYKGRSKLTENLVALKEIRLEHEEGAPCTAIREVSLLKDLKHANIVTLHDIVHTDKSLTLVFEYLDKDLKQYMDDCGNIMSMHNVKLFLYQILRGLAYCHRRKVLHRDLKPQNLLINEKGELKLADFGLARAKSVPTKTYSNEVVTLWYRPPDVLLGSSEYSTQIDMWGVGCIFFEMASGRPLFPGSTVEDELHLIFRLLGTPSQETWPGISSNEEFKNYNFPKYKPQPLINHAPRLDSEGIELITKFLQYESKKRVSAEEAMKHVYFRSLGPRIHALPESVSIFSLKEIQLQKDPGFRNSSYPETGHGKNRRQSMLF
Sequence of Serine/threonine-protein kinase 38 (Homo sapiens) (Q15208 2-465 limits assumed): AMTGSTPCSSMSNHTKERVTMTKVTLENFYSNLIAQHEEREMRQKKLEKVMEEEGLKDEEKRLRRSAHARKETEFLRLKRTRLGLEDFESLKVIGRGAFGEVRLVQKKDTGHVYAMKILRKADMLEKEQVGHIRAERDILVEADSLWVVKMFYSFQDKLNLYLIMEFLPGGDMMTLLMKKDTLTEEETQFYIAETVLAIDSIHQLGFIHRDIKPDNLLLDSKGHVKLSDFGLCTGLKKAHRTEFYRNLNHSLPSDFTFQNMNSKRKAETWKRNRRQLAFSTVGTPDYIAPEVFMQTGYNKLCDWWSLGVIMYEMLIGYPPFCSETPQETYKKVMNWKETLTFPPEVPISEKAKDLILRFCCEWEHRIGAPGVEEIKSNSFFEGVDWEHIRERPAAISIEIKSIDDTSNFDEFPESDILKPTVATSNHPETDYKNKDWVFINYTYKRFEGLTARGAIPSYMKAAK
Sequence of Cyclin-dependent kinase 10 (Homo sapiens) (Q15131 whole entry): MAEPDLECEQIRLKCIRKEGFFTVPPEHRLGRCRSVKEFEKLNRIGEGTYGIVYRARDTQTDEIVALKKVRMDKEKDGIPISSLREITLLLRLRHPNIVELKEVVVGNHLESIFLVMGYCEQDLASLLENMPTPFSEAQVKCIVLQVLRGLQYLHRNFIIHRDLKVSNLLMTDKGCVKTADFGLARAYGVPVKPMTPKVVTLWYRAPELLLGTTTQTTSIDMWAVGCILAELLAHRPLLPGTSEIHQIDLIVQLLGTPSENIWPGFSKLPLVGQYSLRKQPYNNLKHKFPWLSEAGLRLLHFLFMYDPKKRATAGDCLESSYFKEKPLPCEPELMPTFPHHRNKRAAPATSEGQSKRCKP

Structure (SMILES) | AUClast [1] | IC50 [2] | t1/2 [3] | inhibition [4] | inhibition at 5 µM [5] | inhibition [6] | inhibition [7] | inhibition [8] | inhibition [9] | inhibition [10] | inhibition [11] | inhibition [12] | inhibition [13] | inhibition [14] | inhibition [15] | inhibition [16] | inhibition [17] | inhibition [18]
CCN1CCN(Cc2ccc(NC(=O)c3ccc(C)c(/C=C/c4cnc5[nH]ccc5c4OC)c3)cc2C(F)(F)F)CC1 | 403 ng·h/mL | 238 nM | 4.66 h | 11.5% | -8% | -0.5% | 60.7% | 4.4% | 7.8% | 25.2% | 11.3% | 48.2% | 40.3% | 48.1% | 2.9% | 32.5% | 19.2% | 59.4%
CCN1CCN(Cc2ccc(NC(=O)c3ccc(C)c(Oc4ccnc5[nH]ccc45)c3)cc2C(F)(F)F)CC1 | 195 ng·h/mL | 102 nM | 2.03 h | 65.4% | 14.7% | 4.8% | 71.7% | -3.5% | -0.5% | 86.2% | 31.7% | 65% | 39.8% | 70.8% | 47.1% | 14.9% | 30% | 4.2%
